From ChEMBL document CHEMBL1134863, “Antifungal activity of bifunctional sphingolipids. Intramolecular synergism within long-chain alpha,omega-bis-aminoalcohols” (2002)
Values joined by “and” are separate entries in the source; they are usually repeats but may differ in a detail not shown here. Equal values may be shown once. Active and inactive are the calls of the source. The calls are words filed in the database; no cut-off is given here.

Assays:
Nakaseomyces glabratus [1] = assay: Minimum inhibitory concentration against Candida glabrata; assay type: functional
Summary of the method: (§1)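 Microbroth dilution assay, modified from a published method, against C. glabrata (fluconazole-resistant strain). MIC values come from duplicate experiments.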

Nakaseomyces glabratus [2] = assay: Antifungal minimum inhibitory concentration of compound against Candida glabrata; Inactive; assay type: functional, organism-based; summary of the method: as §1
Nakaseomyces glabratus [3] = assay: Fungistatic activity of bifunctional sphingolipids against Candida glabrata at a concentration of 12 ug/mL before dilution replating; growth in media; assay type: functional, organism-based
Nakaseomyces glabratus [4] = assay: Fungistatic activity of bifunctional sphingolipids against Candida glabrata at a concentration of 6 ug/mL before dilution replating; growth in media; assay type: functional, organism-based
Nakaseomyces glabratus [5] = assay: Fungistatic activity of bifunctional sphingolipids against Candida glabrata at a concentration of 0.3 ug/mL before dilution replating; growth in media; assay type: functional, organism-based
Nakaseomyces glabratus [6] = assay: Fungistatic activity of bifunctional sphingolipids against Candida glabrata at a concentration of 5 ug/mL before dilution replating; growth in media; assay type: functional, organism-based
Nakaseomyces glabratus [7] = assay: Fungistatic activity of bifunctional sphingolipids against Candida glabrata at a concentration of 30 ug/mL before dilution replating; no growth in media; assay type: functional, organism-based
Nakaseomyces glabratus [8] = assay: Fungistatic activity of bifunctional sphingolipids against Candida glabrata at a concentration of 10 ug/mL before dilution replating; growth in media; assay type: functional, organism-based
Nakaseomyces glabratus [9] = assay: Fungistatic activity of bifunctional sphingolipids against Candida glabrata at a concentration of 3 ug/mL before dilution replating; growth in media; assay type: functional, organism-based
Nakaseomyces glabratus [10] = assay: Fungistatic activity of bifunctional sphingolipids against Candida glabrata at a concentration of 1 ug/mL before dilution replating; growth in media; assay type: functional, organism-based
Nakaseomyces glabratus [11] = assay: Fungicidal versus fungistatic activity of bifunctional sphingolipids against Candida glabrata at a concentration of 6 ug/mL before dilution replating; no growth in media; assay type: functional, organism-based
Nakaseomyces glabratus [12] = assay: Fungicidal versus fungistatic activity of bifunctional sphingolipids against Candida glabrata at a concentration of 12 ug/mL before dilution replating; no growth in media; assay type: functional, organism-based
Nakaseomyces glabratus [13] = assay: Fungicidal versus fungistatic activity of bifunctional sphingolipids against Candida glabrata at a concentration of 3 ug/mL before dilution replating; no growth in media; assay type: functional, organism-based
Nakaseomyces glabratus [14] = assay: Fungicidal versus fungistatic activity of bifunctional sphingolipids against Candida glabrata at a concentration of 10 ug/mL before dilution replating; no growth in media; assay type: functional, organism-based
Nakaseomyces glabratus [15] = assay: Fungicidal versus fungistatic activity of bifunctional sphingolipids against Candida glabrata at a concentration of 1 ug/mL before dilution replating; no (fungicidal, no growth on plate) growth in media; assay type: functional, organism-based
Nakaseomyces glabratus [16] = assay: Fungicidal versus fungistatic activity of bifunctional sphingolipids against Candida glabrata at a concentration of 0.3 ug/mL before dilution replating; (fungicidal, no growth on plate) no growth in media; assay type: functional, organism-based
Nakaseomyces glabratus [17] = assay: Fungicidal versus fungistatic activity of bifunctional sphingolipids against Candida glabrata at a concentration of 5 ug/mL before dilution replating; no growth in media; assay type: functional, organism-based
Nakaseomyces glabratus [18] = assay: Fungicidal versus fungistatic activity of bifunctional sphingolipids against Candida glabrata at a concentration of 3 ug/mL before dilution replating; growth in media; assay type: functional, organism-based
Nakaseomyces glabratus [19] = assay: Fungicidal versus fungistatic activity of bifunctional sphingolipids against Candida glabrata at a concentration of 0.3 ug/mL before dilution replating; growth in media; assay type: functional, organism-based
Nakaseomyces glabratus [20] = assay: Fungicidal versus fungistatic activity of bifunctional sphingolipids against Candida glabrata at a concentration of 5 ug/mL before dilution replating; no fungistatic growth on plate; assay type: functional, organism-based
Nakaseomyces glabratus [21] = assay: Fungicidal versus fungistatic activity of bifunctional sphingolipids against Candida glabrata at a concentration of 10 ug/mL before dilution replating; no fungicidal growth on plate; assay type: functional, organism-based
Nakaseomyces glabratus [22] = assay: Fungicidal versus fungistatic activity of bifunctional sphingolipids against Candida glabrata at a concentration of 6 ug/mL before dilution replating; no fungistatic growth on plate; assay type: functional, organism-based
Nakaseomyces glabratus [23] = assay: Fungicidal versus fungistatic activity of bifunctional sphingolipids against Candida glabrata at a concentration of 1 ug/mL before dilution replating; growth in media; assay type: functional, organism-based
Nakaseomyces glabratus [24] = assay: Fungicidal versus fungistatic activity of bifunctional sphingolipids against Candida glabrata at a concentration of 10 ug/mL before dilution replating; no fungistatic growth on plate; assay type: functional, organism-based
Nakaseomyces glabratus [25] = assay: Fungicidal versus fungistatic activity of bifunctional sphingolipids against Candida glabrata at a concentration of 12 ug/mL before dilution replating no fungistatic growth on plate; assay type: functional, organism-based
Nakaseomyces glabratus [26] = assay: Fungicidal versus fungistatic activity of bifunctional sphingolipids against Candida glabrata at a concentration of 6 ug/mL before dilution replating; growth in media; assay type: functional, organism-based
Nakaseomyces glabratus [27] = assay: Fungicidal versus fungistatic activity of bifunctional sphingolipids against Candida glabrata at a concentration of 5 ug/mL before dilution replating; growth in media; assay type: functional, organism-based
Nakaseomyces glabratus [28] = assay: Fungicidal versus fungistatic activity of bifunctional sphingolipids against Candida glabrata at a concentration of 1 ug/mL before dilution replating; no fungistatic growth on plate; assay type: functional, organism-based
Nakaseomyces glabratus [29] = assay: Fungicidal versus fungistatic activity of bifunctional sphingolipids against Candida glabrata at a concentration of 3 ug/mL before dilution replating; no fungistatic growth on plate; assay type: functional, organism-based
[30] = Nakaseomyces glabratus, read-out: MIC

## C[C@H](NC(=O)c1ccccc1)[C@@H](CCCCCCCCCCCCCCCCCCCC[C@@H](OC(=O)c1ccccc1)[C@H](C)NC(=O)c1ccccc1)OC(=O)c1ccccc1
Nakaseomyces glabratus [1]; [30]
  MIC: > 100 mg/L
Nakaseomyces glabratus [2]
  MIC: inactive

## Hexadecyl-trimethyl-ammonium bromide
Nakaseomyces glabratus [1]
  MIC: 5 µg/mL and 14 µM

## NCCCCCCCCCCCCN
Nakaseomyces glabratus [1]; [30]
  MIC: > 100 mg/L

## CCC[C@@H](O)[C@H](C)N
Nakaseomyces glabratus [1]; [30]
  MIC: > 100 mg/L
Nakaseomyces glabratus [2]
  MIC: inactive

## C[N+](C)(C)CCCCCCCCCCCC[N+](C)(C)C.[Cl-].[Cl-]
Nakaseomyces glabratus [1]; [30]
  MIC: > 100 mg/L
Nakaseomyces glabratus [2]
  MIC: inactive

## CCCCCCCCCCCCC/C=C/[C@@H](O)[C@@H](N)CO [SPHINGOSINE]
Nakaseomyces glabratus [3]
  Activity: inactive
Nakaseomyces glabratus [4]
  Activity: inactive
Nakaseomyces glabratus [5]
  Activity: inactive
Nakaseomyces glabratus [6]
  Activity: inactive
Nakaseomyces glabratus [7]
  NA: Partially active
Nakaseomyces glabratus [1]; [30]
  MIC: 30 µg/mL and 100 µM
Nakaseomyces glabratus [8]
  Activity: inactive
Nakaseomyces glabratus [9]
  Activity: inactive
Nakaseomyces glabratus [10]
  Activity: inactive

## C[C@@H]1[C@H](O)[C@@H](C)/C=C/C=C/C=C/C=C/C=C/C=C/C=C/[C@H](O[C@@H]2O[C@H](C)[C@@H](O)[C@H](N)[C@@H]2O)C[C@@H]2O[C@](O)(C[C@@H](O)C[C@@H](O)[C@H](O)CC[C@@H](O)C[C@@H](O)CC(=O)O[C@H]1C)C[C@H](O)[C@H]2C(=O)O
Nakaseomyces glabratus [11]
  Activity: no growth in media
Nakaseomyces glabratus [12]
  Activity: no growth in media
Nakaseomyces glabratus [13]
  Activity: no growth in media
Nakaseomyces glabratus [14]
  Activity: no growth in media
Nakaseomyces glabratus [15]
  Activity: no growth in media
Nakaseomyces glabratus [16]
  Activity: no growth in media
Nakaseomyces glabratus [17]
  Activity: no growth in media

## C[C@@H](N)[C@H](O)CCCCCCCCCCCCCCC(=O)CCCCCCC[C@@H](O)[C@@H](N)CO
Nakaseomyces glabratus [18]
  Activity: growth in media
Nakaseomyces glabratus [19]
  Activity: growth in media
Nakaseomyces glabratus [20]
  Activity: growth in media
Nakaseomyces glabratus [21]
  Activity: growth in media
Nakaseomyces glabratus [12]
  Activity: growth in media
Nakaseomyces glabratus [1]; [30]
  MIC: 3 µg/mL and 6.2 µM
Nakaseomyces glabratus [22]
  Activity: growth in media
Nakaseomyces glabratus [23]
  Activity: growth in media

## C[C@H](N)[C@H](O)CCCCCCCCCCCCCCCCCCCC[C@@H](O)[C@H](C)N
Nakaseomyces glabratus [24]
  Activity: growth in media
Nakaseomyces glabratus [18]
  Activity: growth in media
Nakaseomyces glabratus [19]
  Activity: growth in media
Nakaseomyces glabratus [25]
  Activity: growth in media
Nakaseomyces glabratus [26]
  Activity: growth in media
Nakaseomyces glabratus [1]; [30]
  MIC: 10 µg/mL and 24 µM
Nakaseomyces glabratus [23]
  Activity: growth in media
Nakaseomyces glabratus [27]
  Activity: growth in media

## NCCCCCCN
Nakaseomyces glabratus [1]; [30]
  MIC: > 100 mg/L
Nakaseomyces glabratus [2]
  MIC: inactive

## CCC[C@@H](O)[C@@H](N)CO
Nakaseomyces glabratus [1]; [30]
  MIC: > 100 mg/L
Nakaseomyces glabratus [2]
  MIC: inactive

## CCC[C@@H](OC(=O)c1ccccc1)[C@H](COC(=O)c1ccccc1)NC(=O)c1ccccc1
Nakaseomyces glabratus [1]; [30]
  MIC: > 100 mg/L
Nakaseomyces glabratus [2]
  MIC: inactive

## C[C@@H](N)[C@H](O)CCCCCCCCCCCCCCC(=O)CCCCCCC[C@@H](OC[C@H]1O[C@@H](O)[C@H](O)[C@@H](O)[C@@H]1O)[C@@H](N)CO
Nakaseomyces glabratus [18]
  Activity: growth in media
Nakaseomyces glabratus [19]
  Activity: growth in media
Nakaseomyces glabratus [21]
  Activity: growth in media
Nakaseomyces glabratus [1]; [30]
  MIC: 10 µg/mL and 15 µM
Nakaseomyces glabratus [22]
  Activity: growth in media
Nakaseomyces glabratus [23]
  Activity: growth in media
Nakaseomyces glabratus [27]
  Activity: growth in media

## OC(Cn1cncn1)(Cn1cncn1)c1ccc(F)cc1F [FLUCONAZOLE]
Nakaseomyces glabratus [19]
  Activity: growth in media
Nakaseomyces glabratus [11]
  Activity: growth in media
Nakaseomyces glabratus [28]
  Activity: growth in media
Nakaseomyces glabratus [12]
  Activity: growth in media
Nakaseomyces glabratus [14]
  Activity: growth in media
Nakaseomyces glabratus [1]
  MIC: >=100 ug ml-1
Nakaseomyces glabratus [1]; [30]
  MIC: > 64 mg/L
Nakaseomyces glabratus [17]
  Activity: growth in media
Nakaseomyces glabratus [29]
  Activity: growth in media
